The values below come from ChEMBL document CHEMBL2086222, “Bioassay-guided isolation of prenylated xanthones and polycyclic acylphloroglucinols from the leaves of Garcinia nujiangensis” (J Nat Prod, 2012).

Each structure is given as a SMILES string. Active and inactive are the calls of the source. The calls are words filed in the database; no cut-off is given here.

The subject of one data set is MCF7. Kind of data set: Cytotoxicity against human MCF7 cells assessed as reduction in cell viability at 5 to 40 uM after 72 hrs by MTT assay. The class given is functional, cell-based. An outline of the steps:
(§1)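 Cells in RPMI 1640, DMEM or DMEM/F12 with 10% FBS, 37 °C, 5% CO2. Plated at 5 × 10^3 cells/well and attached overnight. Exposed 72 h to 5, 10, 20 or 40 μM from DMSO stocks diluted in medium. MTT (5 mg/mL stock in PBS) added for 4 h at 37 °C, formazan dissolved in DMSO, A490 read. Untreated cells taken as 100%.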
In general terms: Tetrazolium assays rely on reduction of a dye to a coloured formazan, in cell work by metabolically active cells.

In the next data set the test system is A-375. Kind of data set: Cytotoxicity against human A375 cells assessed as reduction in cell viability at 5 to 40 uM after 72 hrs by MTT assay. The format is functional, cell-based. An outline of the steps: as §1
In a further data set the test system is A549. Kind of data set: Cytotoxicity against human A549 cells assessed as reduction in cell viability at 5 to 40 uM after 72 hrs by MTT assay. The format is functional, cell-based. In outline: as §1
Another data set has as its system AGS. Kind of data set: Cytotoxicity against human AGS cells assessed as reduction in cell viability at 5 to 40 uM after 72 hrs by MTT assay. The class given is functional, cell-based. An outline of the steps:
as §1

The subject of another data set is MDA-MB-231. Kind of data set: Cytotoxicity against human MDA-MB-231 cells assessed as reduction in cell viability at 5 to 40 uM after 72 hrs by MTT assay. The format is functional, cell-based. An outline of the steps: as §1
A further data set relates to U-87MG ATCC. Kind of data set: Cytotoxicity against human U87 cells assessed as reduction in cell viability at 5 to 40 uM after 72 hrs by MTT assay. The class given is functional, cell-based. In outline: as §1
Another data set deals with PANC-1. Kind of data set: Cytotoxicity against human PANC1 cells assessed as reduction in cell viability at 5 to 40 uM after 72 hrs by MTT assay. The class given is functional, cell-based. In outline:
as §1

A further data set concerns HepG2. Kind of data set: Cytotoxicity against human HepG2 cells assessed as reduction in cell viability at 5 to 40 uM after 72 hrs by MTT assay. The class given is functional, cell-based. An outline of the steps: as §1
A further data set concerns BXPC-3. Kind of data set: Cytotoxicity against human BxPC3 cells assessed as reduction in cell viability at 5 to 40 uM after 72 hrs by MTT assay. The format is functional, cell-based. An outline of the steps:
as §1

A further data set has as its system NCI-H2126. Kind of data set: Cytotoxicity against human NCI-H2126 cells assessed as reduction in cell viability at 5 to 40 uM after 72 hrs by MTT assay. The class given is functional, cell-based. In outline:
as §1

Data set [1] in a line: Cytotoxicity against human MIHA cells assessed as reduction in cell viability at 5 to 40 uM after 72 hrs by MTT assay. The format is cell-based. An outline of the steps: as §1
For another data set, the system named is SMMC-7721. Kind of data set: Cytotoxicity against human SMMC7721 cells assessed as reduction in cell viability at 5 to 40 uM after 72 hrs by MTT assay. The format is functional, cell-based. In outline:
as §1

Take `C=C(C)[C@@H](CC=C(C)C)C[C@@]12C[C@H](CC=C(C)C)C(C)(C)[C@@](CC=C(C)C)(C(=O)C(C(=O)c3ccc(O)c(O)c3)=C1O)C2=O`: the outcome in the data set with MCF7, in the data set on A-375, with A549, in the data set with AGS, in the data set on MDA-MB-231 and in the data set on U-87MG ATCC was Active. The result with PANC-1, with HepG2, in the data set with BXPC-3, in the data set on NCI-H2126 and in the data set on SMMC-7721 was Active. In addition, the Activity result in data set [1] is on record as “Non-toxic”.
`C=C(C)CC[C@H]1C[C@@]23C[C@@H](CC=C(C)C)C(C)(C)[C@@](CC=C(C)C)(C(=O)C(C(=O)c4ccc(O)c(O)c4)=C2OC1(C)C)C3=O`: the outcome with MCF7, with A-375, with A549, with AGS, in the data set on MDA-MB-231 and in the data set on U-87MG ATCC was Active. The result in the data set with PANC-1, in the data set on HepG2, in the data set on BXPC-3, in the data set with NCI-H2126 and in the data set with SMMC-7721 was Active. In addition, the Activity entry in [1] is given as “Non-toxic”.
As to `COc1c(OC)c(O)c2c(=O)c3c(CC=C(C)C)c(CC=C(C)C)c(O)c(O)c3oc2c1CC=C(C)C` [NUJIANGEXANTHONE B], the outcome in the data set on MCF7, in the data set with A-375, with A549, in the data set with AGS, in the data set with MDA-MB-231 and in the data set with U-87MG ATCC was Active. The result in the data set with PANC-1, in the data set with HepG2, with BXPC-3, with NCI-H2126 and with SMMC-7721 was Active. For the same compound, the Activity result in data set [1] was “Non-toxic”.
Consider `C=C(C)CCC(C[C@@]12C[C@@H](CC=C(C)C)C(C)(C)[C@@](CC=C(C)C)(C(=O)c3c1oc1cc(O)c(O)cc1c3=O)C2=O)C(=C)C` (relative stereo), for which the outcome in the data set on MCF7, in the data set with A-375, in the data set on A549, in the data set on AGS, with MDA-MB-231 and in the data set with U-87MG ATCC was Active. The outcome with PANC-1, with HepG2, in the data set with BXPC-3, with NCI-H2126 and in the data set with SMMC-7721 was Active. The Activity result in data set [1] was “Non-toxic”.
For `O=c1c(O)c(-c2ccc(O)cc2)oc2cc(O)cc(O)c12` [KAEMPFEROL], the outcome in the data set with MCF7, in the data set on A-375, with A549, in the data set on AGS, with MDA-MB-231 and in the data set with U-87MG ATCC was Active. In addition, the outcome in the data set on PANC-1, with HepG2, in the data set on BXPC-3, in the data set on NCI-H2126 and with SMMC-7721 was Active. Besides, the Activity result in [1] was “Non-toxic”.
As to `C=C(C)CCC(C[C@@]12C[C@H](CC=C(C)C)C(C)(C)[C@@](CC=C(C)C)(C1=O)c1oc3cc(O)c(O)cc3c(=O)c1C2=O)C(=C)C` (relative stereo), the outcome in the data set with MCF7, in the data set with A-375, with A549, in the data set with AGS, in the data set on MDA-MB-231 and in the data set on U-87MG ATCC was Active. For the same compound, the outcome in the data set on PANC-1, in the data set with HepG2, with BXPC-3, with NCI-H2126 and in the data set on SMMC-7721 was Active. Also, the Activity result in [1] is “Non-toxic”.
As for `CC1(C)C=Cc2c(cc(O)c3c(=O)c4ccc(O)c(O)c4oc23)O1` [ISOJACAREUBIN], the Activity entry in [1] is “Non-toxic”.
Regarding `COc1c(O)c(O)c2c(=O)c3c(CC=C(C)C)c(CC=C(C)C)c(O)c(O)c3oc2c1CC=C(C)C` [NUJIANGEXANTHONE A], the result in the data set on MCF7, in the data set on A-375, in the data set with A549, in the data set with AGS, in the data set on MDA-MB-231 and in the data set on U-87MG ATCC was Active. Moreover, the outcome in the data set on PANC-1, in the data set with HepG2, in the data set on BXPC-3, with NCI-H2126 and with SMMC-7721 was Active. The Activity result in data set [1] is given as “Non-toxic”.
For the compound `C=C(C)[C@@H]1C[C@]23C[C@H](CC=C(C)C)C(C)(C)[C@](CC=C(C)C)(C(=O)C(C(=O)c4ccc(O)c(O)c4)=C2O[C@H]1C=C(C)C)C3=O` [GARCINIALIPTONE B], the outcome in the data set with MCF7, in the data set with A-375, in the data set on A549, in the data set on AGS, in the data set with MDA-MB-231 and in the data set on U-87MG ATCC was Active. In addition, the outcome in the data set with PANC-1, in the data set on HepG2, with BXPC-3, in the data set with NCI-H2126 and in the data set with SMMC-7721 was Active. Besides, the Activity entry in data set [1] is “Non-toxic”.
Turning to `CC(C)=CC[C@H]1C[C@@]23C[C@H](CC=C(C)C)C(C)(C)[C@@](CC=C(C)C)(C(=O)C(C(=O)c4ccc(O)c(O)c4)=C2OC1(C)C)C3=O`, the outcome with MCF7, in the data set on A-375, with A549, with AGS, in the data set on MDA-MB-231 and with U-87MG ATCC was Active. Moreover, the result in the data set with PANC-1, in the data set with HepG2, with BXPC-3, in the data set with NCI-H2126 and in the data set with SMMC-7721 was Active. For the same compound, the Activity entry in data set [1] is given as “Non-toxic”.
In the case of `COc1cc2c(=O)c3c(O)c(CC=C(C)C)c(O)c(CC=C(C)C)c3oc2c(O)c1O` [XANTHONE V2A], the outcome with MCF7, with A-375, with A549, with AGS, with MDA-MB-231 and with U-87MG ATCC was Active. Besides, the result in the data set on PANC-1, with HepG2, in the data set with BXPC-3, in the data set on NCI-H2126 and in the data set on SMMC-7721 was Active. Besides, the Activity entry in data set [1] is listed as “Non-toxic”.
